The results in this text go back to ChEMBL document CHEMBL3875155, “New (arylalkyl)azole derivatives showing anticonvulsant effects could have VGSC and/or GABAAR affinity according to molecular modeling studies” (Eur J Med Chem, 2016).

Calls of active or inactive are those of the source. No cut-off for these calls is given here.

Data set [1] has as its system Mus musculus. Nature of the data set: Anticonvulsant activity in Swiss albino mouse assessed as protection against maximal electroshock-induced seizures at 300 mg/kg, ip after 0.5 hrs. Type of data set: functional, organism-based. The method in brief:
(§1)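 Compound suspended in PEG 400 and given i.p. at 30, 100 or 300 mg/kg, 0.5 or 4 h before testing. Saline (0.9%) applied to the corneas, then 60 Hz alternating current for 0.2 s through corneal electrodes. A mouse counts as protected if hind limb tonic extension stays under 90°. PEG-only placebo mice serve as negative control. Scored as number protected/number tested.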

Data set [2] deals with Mus musculus. Nature of the data set: Anticonvulsant activity in Swiss albino mouse assessed as protection against maximal electroshock-induced seizures at 100 mg/kg, ip after 4 hrs. The class given is functional, organism-based. A digest of the protocol: as §1
In data set [3] the test system is Mus musculus. Nature of the data set: Anticonvulsant activity in Swiss albino mouse assessed as protection against subcutaneously injected metrazol induced seizures at 300 mg/kg, ip after 0.5 hrs. Type of data set: functional, organism-based. The method in brief: (§2)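 Test compounds were given i.p. as PEG 400 suspensions at 30, 100 or 300 mg/kg, 0.5 or 4 h ahead. Metrazol 85 mg/kg is injected s.c. in the neck midline, and mice are watched for 30 min. A mouse counts as protected if it has no clonic spasm episode (about 3–5 s) of the limbs, jaws or vibrissae. PEG placebo serves as negative control. Scored as number protected/number tested.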

For data set [4], the system named is Mus musculus. Nature of the data set: Anticonvulsant activity in Swiss albino mouse assessed as protection against subcutaneously injected metrazol induced seizures at 30 mg/kg, ip after 4 hrs. The class given is functional, organism-based. The method in brief: as §2
Data set [5] concerns Mus musculus. Nature of the data set: Anticonvulsant activity in Swiss albino mouse assessed as protection against subcutaneously injected metrazol induced seizures at 100 mg/kg, ip after 4 hrs. The class given is functional, organism-based. A digest of the protocol:
as §2

Data set [6] has as its system Mus musculus. Nature of the data set: Anticonvulsant activity in Swiss albino mouse assessed as protection against subcutaneously injected metrazol induced seizures at 300 mg/kg, ip after 4 hrs. The class given is functional, organism-based. The method in brief: as §2
Data set [7] has as its system Mus musculus. Nature of the data set: Neurotoxicity in Swiss albino mouse at 30 mg/kg, ip after 0.5 hrs by rotarod test. The class given is toxicity, organism-based. Conditions: in vivo. A digest of the protocol:
(§3)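 Rotarod turning at 6 rpm, run after i.p. dosing of PEG 400 suspension (30, 100 or 300 mg/kg; 0.5 or 4 h). Falling off three times within 1 min marks a mouse as neurotoxic. Placebo (PEG) mice serve as control. Scored as number failing/number tested.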

Data set [8] deals with Mus musculus. Nature of the data set: Neurotoxicity in Swiss albino mouse at 100 mg/kg, ip after 0.5 hrs by rotarod test. The class given is toxicity, organism-based. As to conditions: in vivo. A digest of the protocol:
as §3
(The rotarod test checks motor coordination on a turning rod.)

The subject of data set [9] is Mus musculus. Nature of the data set: Neurotoxicity in Swiss albino mouse at 300 mg/kg, ip after 0.5 hrs by rotarod test. Type of data set: toxicity, organism-based. Conditions: in vivo. The method in brief: as §3
For data set [10], the system named is Mus musculus. Nature of the data set: Neurotoxicity in Swiss albino mouse at 30 mg/kg, ip after 4 hrs by rotarod test. The class given is toxicity, organism-based. As to conditions: in vivo. A digest of the protocol: as §3
Data set [11] relates to Mus musculus. Nature of the data set: Neurotoxicity in Swiss albino mouse at 100 mg/kg, ip after 4 hrs by rotarod test. Type of data set: toxicity, organism-based. Conditions: in vivo. The method in brief: as §3
The test system of data set [12] is Mus musculus. Nature of the data set: Neurotoxicity in Swiss albino mouse at 300 mg/kg, ip after 4 hrs by rotarod test. Conditions: in vivo. Type of data set: toxicity, organism-based. A digest of the protocol:
as §3

For data set [13], the system named is Mus musculus. Nature of the data set: Anticonvulsant activity in Swiss albino mouse assessed as protection against maximal electroshock-induced seizures at 300 mg/kg, ip after 4 hrs. Type of data set: functional, organism-based. The method in brief:
as §1
(In general: The maximal electroshock test induces tonic seizures with an electrical stimulus.)

For data set [14], the system named is Mus musculus. Nature of the data set: Anticonvulsant activity in Swiss albino mouse assessed as protection against maximal electroshock-induced seizures at 100 mg/kg, ip after 0.5 hrs. The class given is functional, organism-based. A digest of the protocol: as §1
For data set [15], the system named is Mus musculus. Nature of the data set: Anticonvulsant activity in Swiss albino mouse assessed as protection against maximal electroshock-induced seizures at 30 mg/kg, ip after 0.5 hrs. The class given is functional, organism-based. A digest of the protocol:
as §1

Data set [16] has as its system Mus musculus. Nature of the data set: Anticonvulsant activity in Swiss albino mouse assessed as protection against maximal electroshock-induced seizures at 30 mg/kg, ip after 4 hrs. The class given is functional, organism-based. The method in brief: as §1

As for `CC(C)CC(=O)O/N=C(\Cn1cncn1)c1ccc2ccccc2c1.Cl`, the result in the data set on Mus musculus [1], in the data set with Mus musculus [2], in the data set with Mus musculus [3], in the data set on Mus musculus [4], with Mus musculus [5] and in the data set on Mus musculus [6] was Active. In addition, the Activity result in the data set with Mus musculus [7], with Mus musculus [8], in the data set on Mus musculus [9], with Mus musculus [10], in the data set on Mus musculus [11] and in the data set on Mus musculus [12] was “Non-Toxic” in each case.

As to `CCCCC(=O)O/N=C(\Cn1cncn1)c1ccc2ccccc2c1.Cl`, the result in the data set on Mus musculus [1] was Active. The Activity result in the data set with Mus musculus [7], in the data set with Mus musculus [8], in the data set on Mus musculus [9], in the data set on Mus musculus [10], with Mus musculus [11] and in the data set with Mus musculus [12] was “Non-Toxic” each time.

For the compound `CC(C)(C)C(=O)O/N=C(\Cn1cncn1)c1ccc2ccccc2c1`, the Activity entry with Mus musculus [7], in the data set on Mus musculus [8], with Mus musculus [9], in the data set with Mus musculus [10], in the data set with Mus musculus [11] and with Mus musculus [12] was “Non-Toxic” in each case.

On to `O=C(/C=C/c1ccccc1)O/N=C(\Cn1cncn1)c1ccc2ccccc2c1`, for which the Activity result in the data set on Mus musculus [7], in the data set with Mus musculus [8], with Mus musculus [9], with Mus musculus [10], in the data set on Mus musculus [11] and with Mus musculus [12] was “Non-Toxic” throughout.

For `Cl.O=C(Cc1ccccc1)O/N=C(\Cn1cncn1)c1ccc2ccccc2c1`, the Activity entry in the data set with Mus musculus [7], with Mus musculus [8], in the data set with Mus musculus [9], in the data set on Mus musculus [10], with Mus musculus [11] and in the data set on Mus musculus [12] was “Non-Toxic” each time.

Regarding `O=C(O/N=C(\Cn1cncn1)c1ccc2ccccc2c1)C1CCCCC1`, the result in the data set on Mus musculus [1] was Active. The Activity entry with Mus musculus [7], in the data set on Mus musculus [8], in the data set with Mus musculus [9], in the data set with Mus musculus [10], in the data set with Mus musculus [11] and in the data set with Mus musculus [12] was “Non-Toxic” each time.

On to `CC(C)C(=O)O/N=C(\Cn1cncn1)c1ccc2ccccc2c1.Cl`, for which, in the data set with Mus musculus [13], the result was Active. Moreover, the Activity result in the data set with Mus musculus [7], in the data set with Mus musculus [8], in the data set on Mus musculus [9], in the data set with Mus musculus [10], with Mus musculus [11] and with Mus musculus [12] was “Non-Toxic” in each case.

As to `CCCC(C)C(=O)O/N=C(\Cn1cncn1)c1ccc2ccccc2c1.Cl` (configuration not stated), in the data set with Mus musculus [1], the outcome was Active. Also, the Activity entry in the data set on Mus musculus [7], in the data set with Mus musculus [8], in the data set on Mus musculus [9], in the data set with Mus musculus [10], with Mus musculus [11] and with Mus musculus [12] was “Non-Toxic” each time.

With `CCC(C)C(=O)O/N=C(\Cn1cncn1)c1ccc2ccccc2c1` (configuration not stated), the outcome in the data set with Mus musculus [14], with Mus musculus [1] and in the data set with Mus musculus [6] was Active. The Activity result with Mus musculus [7], in the data set on Mus musculus [8], with Mus musculus [9], in the data set with Mus musculus [10], in the data set on Mus musculus [11] and in the data set with Mus musculus [12] was “Non-Toxic” throughout.

Consider `CCCC(=O)O/N=C(\Cn1cncn1)c1ccc2ccccc2c1`, for which the result in the data set on Mus musculus [13] was Active. Moreover, the Activity result with Mus musculus [7], in the data set on Mus musculus [8], in the data set on Mus musculus [9], with Mus musculus [10], with Mus musculus [11] and in the data set on Mus musculus [12] was “Non-Toxic” in each case.

Regarding `NC(=O)N1c2ccccc2C=Cc2ccccc21` [CARBAMAZEPINE], the outcome in the data set with Mus musculus [15], in the data set with Mus musculus [14], with Mus musculus [1], with Mus musculus [2], in the data set on Mus musculus [13] and in the data set with Mus musculus [3] was Active. Further, the outcome with Mus musculus [5] and in the data set on Mus musculus [6] was Active. The Activity result in the data set with Mus musculus [7] is “Non-Toxic”; in the data set on Mus musculus [8] it was “Non-Toxic”; with Mus musculus [9], “Toxic”; in the data set on Mus musculus [10] it was “Non-Toxic”; in the data set with Mus musculus [11], “Non-Toxic”; with Mus musculus [12], “Non-Toxic”.

On to `CCC(=O)O/N=C(\Cn1cncn1)c1ccc2ccccc2c1.Cl`, for which the Activity entry in the data set on Mus musculus [7], in the data set with Mus musculus [8], with Mus musculus [9], in the data set with Mus musculus [10], with Mus musculus [11] and in the data set on Mus musculus [12] was “Non-Toxic” in each case.

On to `CC(C)CCC(=O)O/N=C(\Cn1cncn1)c1ccc2ccccc2c1.Cl`, for which the result in the data set with Mus musculus [14], with Mus musculus [1] and in the data set on Mus musculus [6] was Active. Also, the Activity result in the data set on Mus musculus [7], in the data set with Mus musculus [8], in the data set with Mus musculus [9], with Mus musculus [10], with Mus musculus [11] and in the data set on Mus musculus [12] was “Non-Toxic” each time.

For the compound `O=C1NC(=O)C(c2ccccc2)(c2ccccc2)N1` [PHENYTOIN], the result with Mus musculus [15], in the data set on Mus musculus [14], in the data set on Mus musculus [1], in the data set with Mus musculus [16], with Mus musculus [2] and with Mus musculus [13] was Active. The Activity result in the data set with Mus musculus [7] is given as “Non-Toxic”; in the data set on Mus musculus [8] it was “Non-Toxic”; with Mus musculus [9], “Toxic”; with Mus musculus [10], “Non-Toxic”; in the data set on Mus musculus [11], “Toxic”; in the data set with Mus musculus [12], “Toxic”.

For the compound `CCCC(CCC)C(=O)O/N=C(\Cn1cncn1)c1ccc2ccccc2c1.Cl`, the outcome in the data set on Mus musculus [13] and in the data set with Mus musculus [6] was Active. The Activity result in the data set with Mus musculus [7], in the data set on Mus musculus [8], in the data set on Mus musculus [9], in the data set with Mus musculus [10], with Mus musculus [11] and in the data set on Mus musculus [12] was “Non-Toxic” throughout.

In the case of `CCC(C)CC(=O)O/N=C(\Cn1cncn1)c1ccc2ccccc2c1.Cl` (configuration not stated), the outcome in the data set on Mus musculus [14], with Mus musculus [13] and in the data set on Mus musculus [6] was Active. Besides, the Activity entry in the data set on Mus musculus [7], in the data set on Mus musculus [8], in the data set on Mus musculus [9], in the data set on Mus musculus [10], in the data set on Mus musculus [11] and in the data set with Mus musculus [12] was “Non-Toxic” each time.
